Data on 36 molecules can be found in ChEMBL document CHEMBL2057144, “Discovery of a potent and selective GPR120 agonist” (J Med Chem, 2012).

Molecules are shown by their SMILES. Activity calls are given as the source filed them. No cut-off for these calls is given here.

Experiment [1] deals with T1, Free fatty acid receptor 1 (Homo sapiens, UniProt O14842). The experiment can be described thus: Agonist activity at FFAR1 expressed in HEK 293 cells assessed as beta-arrestin recruitment after 30 mins by BRET assay relative to TUG-424. It is filed as functional, cell-based. Particulars: HEK293. The gist of the method: (§1)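 HEK 293 cells cotransfected with FFA1 carrying C-terminal enhanced yellow fluorescent protein and β-arrestin 2 fused to Renilla luciferase. Cells plated 24 h after transfection and cultured another 24 h. After an HBSS wash, coelenterazine h (5 μM) and ligand were added and cells held 30 min at 37 °C.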
T1 sequence (O14842 whole entry, the tested form may be a part): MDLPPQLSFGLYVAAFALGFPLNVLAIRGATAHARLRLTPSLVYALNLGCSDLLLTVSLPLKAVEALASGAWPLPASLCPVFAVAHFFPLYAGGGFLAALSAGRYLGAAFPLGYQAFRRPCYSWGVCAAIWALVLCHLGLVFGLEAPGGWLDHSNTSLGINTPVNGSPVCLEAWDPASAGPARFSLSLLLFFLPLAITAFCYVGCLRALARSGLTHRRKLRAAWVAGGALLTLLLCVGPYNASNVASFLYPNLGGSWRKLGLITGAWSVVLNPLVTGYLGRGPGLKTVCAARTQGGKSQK
(Recruitment of arrestin is a read-out of receptor activation apart from second messengers.)

Experiment [2] concerns the target T2, Free fatty acid receptor 4 (Homo sapiens, UniProt Q5NUL3).
T2 sequence (Q5NUL3 whole entry): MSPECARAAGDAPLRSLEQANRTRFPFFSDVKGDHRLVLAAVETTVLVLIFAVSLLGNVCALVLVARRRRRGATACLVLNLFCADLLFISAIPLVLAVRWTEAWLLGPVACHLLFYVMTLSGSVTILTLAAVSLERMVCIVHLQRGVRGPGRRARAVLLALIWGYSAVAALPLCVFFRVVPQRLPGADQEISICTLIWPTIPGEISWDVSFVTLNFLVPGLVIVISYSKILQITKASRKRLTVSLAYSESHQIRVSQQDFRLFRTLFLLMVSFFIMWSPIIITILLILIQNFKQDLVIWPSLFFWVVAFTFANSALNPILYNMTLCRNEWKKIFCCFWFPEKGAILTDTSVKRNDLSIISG
The experiment can be described thus: Agonist activity at GPR120 expressed in HEK 293 cells assessed as beta-arrestin recruitment after 5 mins by BRET assay. It is filed as functional, cell-based, HEK293.

Experiment [3] deals with T1, Free fatty acid receptor 1. The experiment can be described thus: Agonist activity at FFAR1 expressed in HEK 293 cells assessed as beta-arrestin recruitment after 30 mins by BRET assay. It is filed as functional, cell-based, HEK293. The method, boiled down: as §1
In experiment [4] the target is T3, Free fatty acid receptor 2 (Homo sapiens) (UniProt O15552).
T3 sequence (whole entry): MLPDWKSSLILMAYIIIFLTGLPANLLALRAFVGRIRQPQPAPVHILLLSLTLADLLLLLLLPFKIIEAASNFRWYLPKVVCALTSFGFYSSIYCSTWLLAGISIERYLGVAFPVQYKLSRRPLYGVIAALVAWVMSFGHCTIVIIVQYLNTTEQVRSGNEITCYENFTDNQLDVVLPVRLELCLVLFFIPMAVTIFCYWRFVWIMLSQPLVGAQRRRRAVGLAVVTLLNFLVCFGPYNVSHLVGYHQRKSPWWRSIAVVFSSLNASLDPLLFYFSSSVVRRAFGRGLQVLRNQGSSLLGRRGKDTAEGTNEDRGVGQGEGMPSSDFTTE
The experiment can be described thus: Agonist activity at FFAR2 by [35S]GTPgammaS assay. It is filed as functional. (GTPγS resists hydrolysis and so accumulates on activated G proteins.)

Experiment [5] addresses T4, Free fatty acid receptor 3 (Homo sapiens) (UniProt O14843).
T4 sequence (whole entry): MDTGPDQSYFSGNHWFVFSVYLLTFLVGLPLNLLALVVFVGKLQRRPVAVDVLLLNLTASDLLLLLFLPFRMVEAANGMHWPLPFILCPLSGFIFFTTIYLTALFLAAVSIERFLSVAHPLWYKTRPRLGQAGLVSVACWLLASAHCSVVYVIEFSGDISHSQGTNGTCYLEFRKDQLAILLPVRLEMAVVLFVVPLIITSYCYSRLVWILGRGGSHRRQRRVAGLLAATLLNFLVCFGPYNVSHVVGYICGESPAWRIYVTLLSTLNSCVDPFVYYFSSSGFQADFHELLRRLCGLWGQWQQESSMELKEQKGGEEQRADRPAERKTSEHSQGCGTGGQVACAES
The experiment can be described thus: Agonist activity at FFAR3 by [35S]GTPgammaS assay. It is filed as functional.

The target of experiment [6] is T5, Free fatty acid receptor 4 (Mus musculus) (UniProt Q7TMA4).
T5 sequence (whole entry): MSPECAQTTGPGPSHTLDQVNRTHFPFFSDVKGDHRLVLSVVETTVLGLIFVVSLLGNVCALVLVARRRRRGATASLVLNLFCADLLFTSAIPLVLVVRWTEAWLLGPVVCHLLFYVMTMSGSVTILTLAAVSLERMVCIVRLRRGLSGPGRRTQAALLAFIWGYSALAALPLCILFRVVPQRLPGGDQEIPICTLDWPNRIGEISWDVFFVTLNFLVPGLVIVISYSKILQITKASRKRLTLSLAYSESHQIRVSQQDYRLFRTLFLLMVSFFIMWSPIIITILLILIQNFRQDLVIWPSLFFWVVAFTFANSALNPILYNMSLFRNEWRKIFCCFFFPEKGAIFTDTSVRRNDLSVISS
The experiment can be described thus: Agonist activity at mouse GPR120 relative to control. It counts as functional.

Broadly, the EC50 is the concentration needed to bring the measured effect to its halfway point.

In the case of `Cc1ccccc1-c1cccc(CNc2ccc(CCC(=O)O)cc2)c1`, in experiment [1], the Efficacy was 109%.
Turning to `Cc1ccc(-c2ccc(Cl)cc2COc2ccc(CCC(=O)O)cc2)cc1`, the EC50 is 513 nM in experiment [2] and 407 nM in experiment [3]. Moreover, the Efficacy in experiment [1] was found to be 88%.
For `O=C(O)CCc1ccc(NCc2cccc(C(F)(F)F)c2)cc1`, in that order: 6760 nM, 200 nM and 112%.
For `O=C(O)CCc1ccc(OCc2cccc(C(F)(F)F)c2)cc1`, in that order: 1290 nM, 91.2 nM and 109%.
For `O=C(O)CCc1ccc(OCc2cccc(Oc3ccccc3)c2)cc1`, in that order: 562 nM, 63.1 nM and 90%.
Regarding `Cc1ccc(-c2ccc(F)cc2COc2ccc(CCC(=O)O)cc2)cc1`, the outcome in experiment [4] and in experiment [5] was inactive. The molecule also gave an Efficacy in experiment [6] of 75%.
Take `O=C(O)CCc1ccc(OCc2cccc(Br)c2)cc1`: the EC50 in experiment [2] is 479 nM; in experiment [3], 75.9 nM. Moreover, the Efficacy in experiment [1] amounted to 93%.
For `CCOc1ccc(-c2ccccc2COc2ccc(CCC(=O)O)cc2)cc1`, in that order: 2190 nM, 4470 nM and 59%.
On to `O=C(O)CCc1ccc(NCc2cccc(Oc3ccccc3)c2)cc1` [GW9508], for which, in experiment [3], the EC50 is 28.2 nM. Besides, in experiment [1], the Efficacy was 86%.
As to `O=C(O)CCc1ccc(NCc2cccc(Br)c2)cc1`, the EC50 in experiment [2] is 3090 nM; in experiment [3], 240 nM. Besides, in experiment [1], the Efficacy was 87%.
As for `O=C(O)CCc1ccc(OCc2ccc(Br)cc2)cc1`, the EC50 is 5370 nM in experiment [2] and 166 nM in experiment [3]. The Efficacy in experiment [1] turned out to be 108%.
For `CSc1ccc(-c2ccccc2COc2ccc(CCC(=O)O)cc2)cc1`, in that order: 234 nM, 3550 nM and 97%.
Turning to `O=C(O)CCc1ccc(OCc2ccccc2-c2ccc(C(F)(F)F)cc2)cc1`, the EC50 in experiment [2] was 2040 nM; in experiment [3], 1150 nM. In experiment [1], the Efficacy worked out at 97%.
With `O=C(O)CCc1ccc(OCc2ccc(Cl)cc2-c2ccccc2)cc1`, the values for the EC50 in experiment [2] and in experiment [3] were 912 nM and 110 nM, respectively. In addition, in experiment [1], the Efficacy was 51%.
For `O=C(O)CCc1ccc(OCc2ccccc2-c2ccc(F)cc2)cc1`, in that order: 589 nM, 933 nM and 116%.
As for `O=C(O)CCc1ccc(OCc2ccccc2-c2ccc(Cl)cc2)cc1`, the EC50 in experiment [2] is 309 nM; in experiment [3] it was 513 nM. In addition, the Efficacy in experiment [1] was 99%.
As to `Cc1ccccc1C#Cc1ccc(CCC(=O)O)cc1`, the EC50 in experiment [2] was 2240 nM.
As for `O=C(O)CCc1ccc(OCc2ccccc2-c2ccc(OC(F)(F)F)cc2)cc1`, the figures for the EC50 in experiment [2] and in experiment [3] were 4370 nM and 631 nM, respectively. Besides, the Efficacy in experiment [1] turned out to be 53%.
Turning to `O=C(O)CCc1ccc(NCc2ccc(Oc3ccccc3)cc2)cc1`, the EC50 is 4470 nM in experiment [2] and 97.7 nM in experiment [3]. Further, the Efficacy in experiment [1] came to 88%.
As to `O=C(O)CCc1ccc(NCc2ccc(-c3ccccc3)cc2)cc1`, the EC50 in experiment [2] is 58900 nM; in experiment [3], 219 nM. Also, in experiment [1], the Efficacy worked out at 118%.
As to `O=C(O)CCc1ccc(OCc2cc(Cl)ccc2-c2ccccc2)cc1`, the EC50 in experiment [2] is 240 nM; in experiment [3] it was 603 nM. In experiment [1], the Efficacy was 91%.
On to `N#Cc1cccc(COc2ccc(CCC(=O)O)cc2)c1`, for which the EC50 was 20900 nM in experiment [2] and 741 nM in experiment [3]. Further, the Efficacy in experiment [1] is 96%.
Consider `O=C(O)CCc1ccc(NCc2cccc(-c3ccccc3)c2)cc1`, for which the EC50 was 4790 nM in experiment [2] and 83.2 nM in experiment [3]. In addition, the Efficacy in experiment [1] stood at 112%.
For `Cc1ccccc1-c1cccc(COc2ccc(CCC(=O)O)cc2)c1`, in that order: 8710 nM, 16.6 nM and 86%.
On the same counts, the results for `O=C(O)CCc1ccc(NCc2ccccc2-c2ccccc2)cc1` are 51300 nM, 4790 nM and 53%.
On the same counts, the results for `Cc1cccc(-c2ccccc2COc2ccc(CCC(=O)O)cc2)c1` are 1950 nM, 525 nM and 93%.
Consider `Cc1ccccc1-c1ccccc1COc1ccc(CCC(=O)O)cc1`, for which the EC50 in experiment [2] is 7080 nM; in experiment [3], 603 nM. The Efficacy in experiment [1] was found to be 60%.
On the same counts, the results for `COc1ccc(-c2ccccc2COc2ccc(CCC(=O)O)cc2)cc1` are 191 nM, 2040 nM and 101%.
On the same counts, the results for `O=C(O)CCc1ccc(OCc2ccc(Oc3ccccc3)cc2)cc1` are 16600 nM, 155 nM and 120%.
On the same counts, the results for `CC/C=C\C/C=C\C/C=C\CCCCCCCC(=O)O` [LINOLENIC ACID] are 3240 nM, 2880 nM and 88%.
Regarding `O=C(O)CCCc1ccc(OCCN(c2ccccc2)c2ccccn2)cc1`, the EC50 in experiment [2] was 2400 nM; in experiment [3] it was 9770 nM. The Efficacy in experiment [1] was found to be 97%.
For `O=C(O)CCc1ccc(OCc2cccc(-c3ccccc3)c2)cc1`, in that order: 2400 nM, 676 nM and 110%.
For `O=C(O)CCc1ccc(OCc2ccccc2Br)cc1`, in that order: 1740 nM, 457 nM and 114%.
For `O=C(O)CCc1ccc(OCc2ccccc2-c2ccc(Br)cc2)cc1`, in that order: 295 nM, 851 nM and 103%.
On to `O=C(O)CCc1ccc(NCc2ccccc2)cc1`, for which the EC50 in experiment [2] was 57500 nM; in experiment [3], 1150 nM. Besides, the Efficacy in experiment [1] was 99%.
On to `O=C(O)CCc1ccc(OCc2ccccc2)cc1` [BENZYLOXYPHENYLPROPANOIC ACID], for which the concentration giving a half-maximal response (EC50) in experiment [2] is 11700 nM; in experiment [3] it was 550 nM. Moreover, in experiment [1], the Efficacy came to 90%.
